Screening data from PubChem.
CHO parental Ca: signal in parental CHO cells, OX1R antagonist counter-screen; parental CHO-K1, ATP-induced calcium, Fluo-8 fluorescence; inhibition, % at 5.6 µM; 330,000 tested, 0.63% active; AID 463079;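 active = inhibition above that plate's mean sample inhibition plus 3 SD, cut at about 26% in these data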
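Test system: parental CHO cells; detection: calcium-sensitive Fluo-8 fluorescence; evaluation: percent inhibition of calcium signal; also added: ATP as calcium-mobilizing challenge; repeats: one well per compound; control set: ATP-challenged DMSO wells low, unchallenged DMSO wells high; compound: single nominal dose of 5.6 µM per compound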
V1aR counter: activates human V1a receptor in oxytocin agonist counter-screen; CHO-V1R cells, Fluo-8 calcium fluorescence, agonist mode; 0% DMSO, 100% 3 nM vasopressin; P37288; activation, % at 3 µM; AID 2797; 320,000 tested, 0.25% active;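 active = activation above the mean activation of all tested compounds plus 3 SD, per screening run, cut at about 20% in these data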;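 also: signal is peak over basal fluorescence ratio across a 100 second FLIPR read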
Target sequence (P37288 whole entry, looked up): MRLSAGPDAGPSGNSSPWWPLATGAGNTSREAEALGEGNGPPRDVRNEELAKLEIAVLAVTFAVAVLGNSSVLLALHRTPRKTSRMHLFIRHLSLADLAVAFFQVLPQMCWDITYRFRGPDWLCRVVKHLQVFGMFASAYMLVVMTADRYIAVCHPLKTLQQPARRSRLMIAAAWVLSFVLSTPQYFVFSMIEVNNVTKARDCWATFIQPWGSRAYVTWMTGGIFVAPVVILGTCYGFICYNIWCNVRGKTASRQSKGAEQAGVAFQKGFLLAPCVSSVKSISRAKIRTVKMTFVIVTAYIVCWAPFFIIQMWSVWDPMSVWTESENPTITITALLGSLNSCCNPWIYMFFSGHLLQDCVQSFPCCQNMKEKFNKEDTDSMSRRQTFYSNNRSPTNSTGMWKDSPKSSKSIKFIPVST
OX1R antag-1: blocks the human orexin 1 receptor. inhibition, % at 6.6 µM. 330,000 tested, 1.8% active. AID 485270. O43613. OX1R-expressing cells, FRET antagonist read-out; in the data active = inhibition mostly above about 38%, no sharp cut-off; inactive = mostly below about 40%
OX1R antag-2: antagonists of human orexin 1 receptor | O43613 | 330,000 tested, 0.43% active | CHO/OX1R cells, Fluo-8 calcium fluorescence, orexin A | inhibition, % at 5 µM;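 active = inhibition above its plate's threshold, mean inhibition of all tested compounds on the plate plus 3 SD, cut at about 37% in these data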
OXTR potentiate: human OXTR potentiation | activation, % at 3 µM | 320,000 tested, 0.061% active | CHO-OTR cells, Fluo-8 calcium fluorescence, potentiator mode; 0% = oxytocin EC15, 100% = EC100;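 active = activation above that plate's cutoff, the mean activation of tested compounds plus 3 SD, cut at about 6.6% in these data, passing the limit was not always enough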
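Assay system: CHO cell line stably expressing human OTR | Also added: Oxytocin at about EC15, sub-maximal agonist stimulus | Times: Compound 6 min at room temperature before oxytocin, 100 s read | Measured by: Fluo-8 intracellular calcium fluorescence, ex 470-495, em 515-575 nm | Controls: EC15 oxytocin alone as 0%, 75 nM oxytocin as 100%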
OXTR ag: agonists of human oxytocin receptor; P30559; CHO-OTR cells, Fluo-8 calcium fluorescence; normalized: DMSO 0%, oxytocin 100%; activation, % at 3 µM; 320,000 tested, 0.32% active; AID 2435;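 active = activation above the mean of all tested compounds plus 3 SD, cutoff set per screening run, cut at about 20% in these data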;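 also: peak over basal fluorescence ratio from a 100 s FLIPR kinetic read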
Hits are given with their value; . = inactive. The list is not random: actives were taken first. Their share in the collection is about 2.7%.

SMILES | CHO parental Ca | V1aR counter | OX1R antag-1 | OX1R antag-2 | OXTR potentiate | OXTR ag
N#Cc1c(NC(=S)NC(=O)c2ccccc2)sc2c1CCN(CCc1ccccc1)C2 | 36 | 57 | . | . | . | 28
O=C(O)c1ccc(Sc2nnc3ccccn23)c([N+](=O)[O-])c1 | . | . | 72 | . | . | .
O=C(OCC(=O)N1CCN(C(=O)c2ccco2)CC1)c1cc(-c2ccccc2)nc2ccccc12 | . | . | . | . | . | .
COc1ccc(OC2CCN(S(=O)(=O)c3ccc(OC)cc3)CC2)cc1 | 36 | . | . | . | . | .
O=C(CSc1nc(=O)n(CCCN2CCOCC2)c2c1CCC2)Nc1cccc(F)c1 | . | . | . | . | . | .
CCN1C(=O)/C(=C2\C=Cc3ccccc3N2CC)SC1=S | . | . | . | . | . | .
O=C(Nc1ccc(F)cc1)C1CCCN1S(=O)(=O)c1cccc2nsnc12 (stereo unspecified) | . | . | 75.4 | . | . | .
CN(C(=O)COC(=O)CSc1ccc(C(N)=O)cc1[N+](=O)[O-])C1CCCCC1 | . | . | 47 | . | . | .
CCc1cccc(OCC(=O)Nc2ccc(C)c(S(=O)(=O)N3CCCCCC3)c2)c1 | 35 | . | . | . | . | .
N#C/C(=C\c1ccc(N2CCOCC2)o1)c1ccccc1 | . | . | . | . | . | .
Cc1cc2oc(=O)cc(CN(C)Cc3ccccc3)c2cc1C(C)C | 31 | . | . | . | . | .
COc1cccc(N=Nc2ccc(O)c3ncccc23)c1 | 55 | . | . | 49 | . | .
Cc1nn(S(=O)(=O)c2ccccc2)c(C)c1Sc1ccc([N+](=O)[O-])cc1 | . | . | . | . | . | .
CCOC(=O)C1CCN(C(=O)COC(=O)CSc2ccc(C(N)=O)cc2[N+](=O)[O-])CC1 | . | . | 55 | . | . | .
CCOC(=O)c1cc(NC(=O)Nc2ccccc2Cl)c(C)nc1C | . | . | . | . | . | .
Cc1noc(/C=C/c2ccccn2)c1[N+](=O)[O-] | . | . | 63 | . | . | .
CC(C)C1O/C(=N/C(=O)Nc2ccc(Cl)c(Cl)c2)NC1=O (stereo unspecified) | 44 | . | . | . | . | .
Cc1c(/C=N/NC(=O)c2sc3ccccc3c2Cl)cnn1C | . | . | 48 | . | . | .
COc1ccc(-c2nc(N3CCCCCC3)sc2C(=O)c2ccccc2)cc1 | 36.1 | . | . | 55.9 | . | .
Cc1ccc(S(=O)(=O)Nc2cccc3cccnc23)cc1 | 42 | . | . | . | . | .
COc1ccccc1NCC(O)Cn1c2ccccc2c2ccccc21 (stereo unspecified) | . | . | . | . | . | .
COCCN(Cc1ccccc1)C(=O)Cc1ccc(OC)c(S(=O)(=O)N2CCOCC2)c1 | . | . | . | . | . | .
CN(C)c1ccc(S(=O)(=O)N2CCCCC2)cc1NC(=O)COc1ccccc1F | 71 | . | . | . | . | .
CNc1ccccc1C(C)(C)c1cc(-c2cc(C)cc(C)c2)no1 | . | . | . | . | . | .
N#C/C(=C\c1ccc(N2CCOCC2)o1)C(=O)Nc1ccc(O)cc1 | . | 29.0 | 60.6 | . | . | 20.1
SMILES | CHO parental Ca | V1aR counter | OX1R antag-1 | OX1R antag-2 | OXTR potentiate | OXTR ag
COc1ccc(NS(=O)(=O)c2cc(NC(=O)CC3CCCC3)ccc2N2CCOCC2)cc1 | . | . | . | . | . | .
COc1cccc(/C=C2/SC(=S)N(CCCC(=O)Nc3ccc(O)cc3)C2=O)c1 | . | . | 73 | . | . | .
CS(=O)(=O)c1ccc(Sc2nc3ccccc3s2)c([N+](=O)[O-])c1 | . | . | . | . | . | .
COC(=O)c1cc(S(=O)(=O)NCC2CCN(CCc3cccs3)CC2)c[nH]1 | . | . | . | . | . | .
N#CCCn1cc(C(=O)Nc2ccc([N+](=O)[O-])cc2)c(-c2cc3ccccc3o2)n1 | . | . | . | . | . | .
Cc1ccc(-n2c(N)c(C(=O)Nc3c(C)n(C)n(-c4ccccc4)c3=O)c3nc4ccccc4nc32)cc1C | 38 | . | . | . | . | .
CC(=O)NCCNc1ccc([N+](=O)[O-])cc1C#N | . | . | 67.1 | . | . | .
COCCN1CCN(C(=O)c2cc(COc3cc(C)ccc3C)on2)CC1 | . | . | . | . | . | .
COc1cc(OC)cc(-c2nc3cc(C)ccc3o2)c1 | . | . | 42 | . | . | .
COc1ccccc1C(=O)NNC(=O)CCC(=O)NCc1ccccc1 | . | . | . | . | . | .
Cc1c(CNC(=O)c2c([N+](=O)[O-])cnn2C)cnn1C | . | . | . | . | . | .
CN(c1ccccc1)S(=O)(=O)c1cccc(NC(=O)c2ccc(Cl)c([N+](=O)[O-])c2)c1 | 64.3 | . | 43.6 | 62.0 | . | .
Cc1cc(C(=O)N/N=C/c2c3ccccc3cc3ccccc23)n[nH]1 | . | . | . | . | . | .
Cc1ncsc1CCOC(=O)c1cccnc1 | . | . | . | . | . | .
CN(CC(=O)N1CCCCC1)S(=O)(=O)c1cccc2cccnc12 | . | . | . | . | . | .
Cc1cc(NC(=O)COC(=O)CCNS(=O)(=O)c2ccccc2)n(-c2ccccc2)n1 | . | . | . | . | . | .
CCn1nc(C)cc1-c1nnc(Sc2ncc([N+](=O)[O-])s2)n1C | . | . | 52 | . | . | .
O=C(N/N=C/c1ccccn1)c1sc2ccccc2c1Cl | . | . | 64 | . | . | .
COc1cc(/C=N/NC(=O)c2cc[n+]([O-])cc2)ccc1O | . | . | . | . | . | .
O=C(Nc1cccc(-c2cnc3ccccc3n2)c1)c1cccc(NC(=O)c2ccco2)c1 | . | . | 49.4 | . | . | .
O=C(N/N=C/C(Br)=C\c1ccccc1)c1cccs1 | . | . | 40 | . | . | .
COc1ccc(Cn2c(=N)c(C(=O)NCC3CCCO3)cc3c(=O)n4ccccc4nc32)cc1 (stereo unspecified) | . | . | 61 | . | . | .
Cc1sc2cc3c(c(C(=O)c4ccccc4)[n+]2c1C)-c1cccc2cccc-3c12 | . | . | . | . | . | .
CCOc1ccc(S(=O)(=O)N2CCCCC2)cc1NC(=O)Cc1cccs1 | . | . | . | . | . | .
COc1cccc(CNC(=O)CSc2ccc(-c3cccs3)nn2)c1 | . | . | 58 | . | . | .
CC(=O)COC(=O)CNC(=O)c1ccc(Br)cc1 | . | . | . | . | . | .
CCOC(=O)c1c(NC(=O)CSc2nnc(-c3c[nH]c4ccccc34)n2C)sc2c1CCCC2 | . | . | . | . | . | .
CC(/C=N/NC(=O)c1cc(-c2ccc(C)o2)[nH]n1)=C\c1ccccc1 | . | . | 59 | . | . | .
c1ccc2oc(-c3ccc4nc[nH]c4c3)nc2c1 | . | . | . | . | . | .
Cc1cccnc1NC1(C(F)(F)F)N=C2SCCN2C1=O (stereo unspecified) | . | . | . | . | . | .
